The record followed here is ChEMBL document CHEMBL4371016, “Proline- and Arginine-Rich Peptides as Flexible Allosteric Modulators of Human Proteasome Activity” (J Med Chem, 2019).

Compound in data set [1]: CC(C)C[C@H](NC(=O)[C@H](Cc1ccc(O)cc1)NC(=O)[C@H](CCCNC(=N)N)NC(=O)[C@H](CCCNC(=N)N)NC(=O)[C@@H](N)CCCNC(=N)N)C(=O)N1CCC[C@H]1C(=O)N[C@@H](CCCNC(=N)N)C(=O)N[C@@H](Cc1c[nH]c2ccccc12)C(=O)NCC(N)=O
In words: (§1) Non-competitive mixed-type inhibition of SDS-activated human erythrocytes 20S proteasome chymotrypsin like activity assessed as substrate Vmax using Suc-LLVY-AMC as substrate measured every 2 mins up to 60 mins by fluorescence assay. Put shortly: (§2)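 SDS-activated CP at 1.4 nM. Suc-LLVY-AMC varied from 20 to 200 μM at inhibitor levels of 0.05, 0.1 and 0.2 μM. Fluorescence read kinetically at 37 °C. […] Three independent replicates.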

Compound in data set [2]: CC(C)C[C@H](NC(=O)[C@H](Cc1ccc(O)cc1)NC(=O)[C@@H]1CCCN1C(=O)[C@@H]1CCCN1C(=O)[C@H](CCCNC(=N)N)NC(=O)[C@@H]1CCCN1C(=O)[C@H](CCCNC(=N)N)NC(=O)[C@H](CCCNC(=N)N)NC(=O)[C@@H](N)CCCNC(=N)N)C(=O)N1CCC[C@H]1C(=O)N[C@@H](CCCNC(=N)N)C(=O)N[C@@H](Cc1c[nH]c2ccccc12)C(=O)NCC(=O)O
Described as §1. The method, boiled down: as §2

Compound in data set [3]: CC(C)C[C@H](NC(=O)[C@H](Cc1ccc(O)cc1)NC(=O)[C@H](CCCNC(=N)N)NC(=O)[C@H](CCCNC(=N)N)NC(=O)[C@@H](N)CCCNC(=N)N)C(=O)N1CCC[C@H]1C(=O)N[C@@H](CCCNC(=N)N)C(=O)N[C@@H](Cc1c[nH]c2ccccc12)C(=O)NCC(N)=O
Nature of the data set: (§3) Non-competitive mixed-type inhibition of SDS-activated human erythrocytes 20S proteasome chymotrypsin like activity assessed as substrate Km using Suc-LLVY-AMC as substrate measured every 2 mins up to 60 mins by fluorescence assay. Put shortly:
as §2

Compound in data set [4]: CC(C)C[C@H](NC(=O)[C@H](Cc1ccc(O)cc1)NC(=O)[C@@H]1CCCN1C(=O)[C@@H]1CCCN1C(=O)[C@H](CCCNC(=N)N)NC(=O)[C@@H]1CCCN1C(=O)[C@H](CCCNC(=N)N)NC(=O)[C@H](CCCNC(=N)N)NC(=O)[C@@H](N)CCCNC(=N)N)C(=O)N1CCC[C@H]1C(=O)N[C@@H](CCCNC(=N)N)C(=O)N[C@@H](Cc1c[nH]c2ccccc12)C(=O)NCC(=O)O
The description is as §3. Put shortly:
as §2

B1: Proteasome Macropain subunit MB1 (Homo sapiens), P28074 (protein)
chain: MALASVLERPLPVNQRGFFGLGGRADLLDLGPGSLSDGLSLAAPGWGVPEEPGIEMLHGTTTLAFKFRHGVIVAADSRATAGAYIASQTVKKVIEINPYLLGTMAGGAADCSFWERLLARQCRIYELRNKERISVAAASKLLANMVYQYKGMGLSMGTMICGWDKRGPGLYYVDSEGNRISGATFSVGSGSVYAYGVMDRGYSYDLEVEQAYDLARRAIYQATYRDAYSGGAVNLYHVREDGWIRVSSDNVADLHEKYSGSTP
Consider B1, for which the Vmax in data set [1] amounted to 13.5 s⁻¹; in data set [2], 13.6 s⁻¹. Further, the Km (usually the concentration of substrate that gives half-maximal velocity) in data set [3] is 14 µM; in data set [4], 17.4 µM.
